Among the data in ChEMBL document CHEMBL1143250, “Synthesis and bioevaluation of 22-hydroxyacuminatine analogs” (Bioorg Med Chem Lett, 2008) are IC50, Activity and EC50 values, retold here.

≈ marks a conversion by molar mass, not a printed value. Calls of active or inactive are those of the source. The rule behind the calls is not given here.

Experiment [1] has as its system DU-145. In words: Antiproliferative activity against human DU145 cells after 96 hrs. It is filed as functional, cell-based. The settings on record: DU-145, 96 h. In a few lines: (§1)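 Cytostatic growth-inhibition assay: cells were exposed to compound for 96 h. The IC50 is the concentration giving 50% inhibition of cell growth. Compounds were dissolved in DMSO, and the top concentration was capped by the final DMSO level in the mixture. Compounds showing no inhibition up to the highest concentration tested were scored not active.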

A short description of experiment [2]: Antiproliferative activity against human MIA PaCa cells after 96 hrs. The experiment is classed as functional, cell-based. In a few lines:
as §1

The subject of experiment [3] is HT-29. In words: Antiproliferative activity against human HT29 cells at 2 uM after 96 hrs. It is filed as functional, cell-based. A digest of the protocol: as §1
For experiment [4], the system named is DU-145. In words: Antiproliferative activity against human DU145 cells at 2 uM after 96 hrs. It is filed as functional, cell-based. In a few lines:
as §1

Another experiment has as its system KB. As to the kind of experiment: Cytotoxicity against human KB cells. To be noted: read-out: ED50 (the source's name). The experiment is classed as functional.
In the next experiment the test system is P388. In words: Cytotoxicity against mouse P388 cells. The experiment is classed as functional. To be noted: read-out: ED50 (the source's name).
The test system of experiment [5] is HT-29. As to the kind of experiment: Antiproliferative activity against human HT29 cells after 96 hrs. It is filed as functional, cell-based. To be noted: HT-29, 96 h. A digest of the protocol:
as §1

Another experiment has as its system PaCa. As to the kind of experiment: Antiproliferative activity against human MIA PaCa cells at 2 uM after 96 hrs. It is filed as functional, cell-based. A digest of the protocol:
as §1

What is called IC50 is the concentration that gives 50% inhibition. For `CCc1c2c(nc3ccc(OC)cc13)-c1cc3c(CO)cccc3c(=O)n1C2`, the IC50 was 1.81 µM in the experiment with DU-145 [1] and 0.81 µM in experiment [2]. Besides, the outcome with HT-29 [3] was inactive.
Consider `COC(=O)c1cccc2c(=O)n3c(cc12)-c1nc2ccccc2cc1C3`, for which the IC50 in experiment [2] amounted to 1.01 µM. The result with HT-29 [3] and in the experiment with DU-145 [4] was inactive.
Consider `CCc1c2c(nc3cc4c(cc13)OCCO4)-c1cc3c(C(=O)OC)cccc3c(=O)n1C2`, for which the IC50 in experiment [2] was determined as 1.4 µM. Besides, the outcome in the experiment on HT-29 [3] and with DU-145 [4] was inactive.
In experiment [2], `COC(=O)c1cccc2c(=O)n3c(cc12)-c1nc2ccc(OC)cc2c(C)c1C3` showed an IC50 of 1.99 µM. The result with HT-29 [3] and in the experiment on DU-145 [4] was inactive.
In turn, `CCc1c2c(nc3ccc(C)cc13)-c1cc3c(CO)cccc3c(=O)n1C2` had an IC50 in experiment [2] of 1.14 µM. Further, the outcome in the experiment with HT-29 [3] and in the experiment on DU-145 [4] was inactive.
As for `CCc1c2c(nc3ccc(C)cc13)-c1cc3c(C(=O)OC)cccc3c(=O)n1C2`, the IC50 in experiment [2] stood at 1.81 µM. Further, the outcome in the experiment on HT-29 [3] and in the experiment with DU-145 [4] was inactive.
In experiment [2], `COC(=O)c1cccc2c(=O)n3c(cc12)-c1nc2ccc(C)cc2c(CCl)c1C3` showed an IC50 of 1.35 µM. For the same compound, the result in the experiment with HT-29 [3] and in the experiment with DU-145 [4] was inactive.
`O=c1c2cccc(CO)c2cc2n1Cc1cc3cc(Cl)ccc3nc1-2` gave an IC50 in experiment [2] of 1.7 µM. Moreover, the result in the experiment on HT-29 [3] and in the experiment with DU-145 [4] was inactive.
As for `O=c1c2cccc(CO)c2cc2n1Cc1cc3ccccc3nc1-2`, the EC50 is 0.61 µg/mL (≈ 1.94 µM) in the experiment with KB and 1.32 µg/mL (≈ 4.2 µM) in the experiment with P388. Also, the IC50 in experiment [2] amounted to 1.01 µM. For the same compound, the outcome in the experiment with HT-29 [3] and in the experiment on DU-145 [4] was inactive.
For `CCc1c2c(nc3ccc(O)cc13)-c1cc3c(c(=O)n1C2)COC(=O)[C@]3(O)CC` [7-ETHYL-10-HYDROXYCAMPTOTHECIN], the IC50 in the experiment on DU-145 [1] was determined as 0.004 µM; in experiment [2] it was 0.006 µM; with HT-29 [5] it was 0.012 µM.
`CCc1c2c(nc3ccc(Cl)cc13)-c1cc3c(CO)cccc3c(=O)n1C2`: the IC50 in the experiment on DU-145 [1] was 1.69 µM; in experiment [2], 0.81 µM. The result with HT-29 [3] was inactive.
As to `CCc1c2c(nc3ccc(OC)cc13)-c1cc3c(C(=O)OC)cccc3c(=O)n1C2`, the outcome in the experiment on PaCa, in the experiment with HT-29 [3] and in the experiment with DU-145 [4] was inactive.
As for `CCc1c2c(nc3ccc(Cl)cc13)-c1cc3c(C(=O)OC)cccc3c(=O)n1C2`, the IC50 in experiment [2] amounted to 1.5 µM. Also, the outcome with HT-29 [3] and in the experiment on DU-145 [4] was inactive.
